Results: ChEMBL document CHEMBL2424615, “Design, synthesis, and characterization of novel tetrahydropyran-based bacterial topoisomerase inhibitors with potent anti-gram-positive activity” (J Med Chem, 2013)

Assays:
[1] = Clearance in Wistar rat at 1 mg/kg, iv administered as bolus dose; assay type: ADME, organism-based; set-up: dose 1 mg/kg, route intravenous; conditions: in vivo
Procedure, shortened: (§1)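 Male Wistar rats (n = 3) dosed by iv bolus (0.5 or 1 mg/kg) or orally (1 or 10 mg/kg); iv vehicles included pH 4.5 aqueous solution, 5% DMSO in water, or 10% PG/10% PEG400 in water pH 7; oral as pH 5.6 aqueous suspension or microsuspension in 7.5% modified gelatin. Blood sampled by preimplanted catheter over 24 h; plasma by LC-MS/MS, LOQ 1.5 ng/mL.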

[2] = Intrinsic clearance in human liver microsomes at 1 uM; assay type: ADME, Microsome; conditions: read-out: CLH
[3] = Intrinsic clearance in rat liver microsomes at 1 uM; assay type: ADME, Microsome; conditions: read-out: CLH
[4] = Intrinsic clearance in mouse liver microsomes at 1 uM; assay type: ADME, Microsome; conditions: read-out: CLH
[5] = target: DNA gyrase (Staphylococcus aureus, UniProt P0A0K8+P20831); experiment: Inhibition of wild type Staphylococcus aureus DNA gyrase subunit 2GyrA/2GyrB assessed as pBR322 supercoiling after 1 hr; assay type: protein-complex assay
[6] = tested on: Staphylococcus aureus; experiment: Antibacterial activity against NXL-101-resistant Staphylococcus aureus A-234 harboring DNA gyrase subunit A D83N mutant assessed as growth inhibition by broth microdilution method; assay type: functional
[7] = tested on: Escherichia coli; experiment: Antibacterial activity against wild type Escherichia coli ATCC 25922 assessed as growth inhibition by broth microdilution method; assay type: functional
[8] = tested on: Pseudomonas aeruginosa; experiment: Antibacterial activity against wild type Pseudomonas aeruginosa ATCC 27853 assessed as growth inhibition by broth microdilution method; assay type: functional
[9] = tested on: Streptococcus pneumoniae; experiment: Antibacterial activity against wild type Streptococcus pneumoniae ATCC 49619 assessed as growth inhibition by broth microdilution method; assay type: functional
[10] = tested on: Staphylococcus aureus; experiment: Antibacterial activity against wild type Staphylococcus aureus ATCC 29213 assessed as growth inhibition by broth microdilution method; assay type: functional
[11] = Inhibition of wild type Escherichia coli ATCC 25922 DNA gyrase subunit 2GyrA/2GyrB assessed as pBR322 supercoiling after 1 hr
[12] = target: Topoisomerase IV (Staphylococcus aureus, UniProt P0C1S7+P0C1U9); experiment: Inhibition of wild type Staphylococcus aureus ATCC 29213 topoisomerase-4 subunit 2GrlA/2GrlB assessed as pBR322 relaxation after 1 hr; assay type: protein-complex assay
[13] = AUC in Wistar rat at 1 mg/kg, iv administered as bolus dose; assay type: ADME, organism-based; set-up: dose 1 mg/kg, route intravenous; conditions: plasma; procedure, shortened: as §1
[14] = Oral bioavailability in Wistar rat at 10 mg/kg; assay type: ADME, organism-based; conditions: in vivo; procedure, shortened: as §1
[15] = AUC in Wistar rat at 10 mg/kg, po; assay type: ADME, organism-based; set-up: dose 10 mg/kg, route oral; conditions: plasma; procedure, shortened: as §1
[16] = Half life in Wistar rat at 1 mg/kg, iv administered as bolus dose and 10 mg/kg, po; assay type: ADME, organism-based; conditions: in vivo; procedure, shortened: as §1
[17] = Volume of distribution at steady state in Wistar rat at 1 mg/kg, iv administered as bolus dose and 10 mg/kg, po; assay type: ADME, organism-based; conditions: in vivo, read-out: Vdss; procedure, shortened: as §1
[18] = tested on: Enterococcus faecium; experiment: Antibacterial activity against vancomycin-resistant Enterococcus faecium A-949 assessed as growth inhibition by broth microdilution method; assay type: functional
[19] = tested on: Staphylococcus aureus; experiment: Antibacterial activity against NXL-101-resistant Staphylococcus aureus harboring DNA gyrase D83N mutant assessed as growth inhibition by broth microdilution method; assay type: functional
[20] = tested on: Staphylococcus aureus; experiment: Antibacterial activity against methicillin and quinolone-resistant Staphylococcus aureus A-798 assessed as growth inhibition by broth microdilution method; assay type: functional
[21] = target: DNA gyrase subunit A (Staphylococcus aureus, UniProt P20831, D83N); experiment: Inhibition of NXL-101-resistant Staphylococcus aureus DNA gyrase D83N mutant assessed as pBR322 supercoiling after 1 hr
[22] = target: DNA gyrase subunit A (Staphylococcus aureus, UniProt P20831, S84L); experiment: Inhibition of quinolone-resistant Staphylococcus aureus A-798 DNA gyrase S84L mutant assessed as pBR322 supercoiling after 1 hr
[23] = Inhibition of wild type Escherichia coli ATCC 25922 DNA topoisomerase-4 subunit 2ParC/2ParE assessed as pBR322 relaxation after 1 hr
[24] = target: hERG (KCNH2) (Homo sapiens, UniProt Q12809); experiment: Inhibition of human ERG expressed in CHO cells at 10 uM after 3 mins by patch clamp assay relative to control; assay type: cell-based; conditions: CHO cells that express human ERG
Chain of hERG (KCNH2) (Q12809 whole entry): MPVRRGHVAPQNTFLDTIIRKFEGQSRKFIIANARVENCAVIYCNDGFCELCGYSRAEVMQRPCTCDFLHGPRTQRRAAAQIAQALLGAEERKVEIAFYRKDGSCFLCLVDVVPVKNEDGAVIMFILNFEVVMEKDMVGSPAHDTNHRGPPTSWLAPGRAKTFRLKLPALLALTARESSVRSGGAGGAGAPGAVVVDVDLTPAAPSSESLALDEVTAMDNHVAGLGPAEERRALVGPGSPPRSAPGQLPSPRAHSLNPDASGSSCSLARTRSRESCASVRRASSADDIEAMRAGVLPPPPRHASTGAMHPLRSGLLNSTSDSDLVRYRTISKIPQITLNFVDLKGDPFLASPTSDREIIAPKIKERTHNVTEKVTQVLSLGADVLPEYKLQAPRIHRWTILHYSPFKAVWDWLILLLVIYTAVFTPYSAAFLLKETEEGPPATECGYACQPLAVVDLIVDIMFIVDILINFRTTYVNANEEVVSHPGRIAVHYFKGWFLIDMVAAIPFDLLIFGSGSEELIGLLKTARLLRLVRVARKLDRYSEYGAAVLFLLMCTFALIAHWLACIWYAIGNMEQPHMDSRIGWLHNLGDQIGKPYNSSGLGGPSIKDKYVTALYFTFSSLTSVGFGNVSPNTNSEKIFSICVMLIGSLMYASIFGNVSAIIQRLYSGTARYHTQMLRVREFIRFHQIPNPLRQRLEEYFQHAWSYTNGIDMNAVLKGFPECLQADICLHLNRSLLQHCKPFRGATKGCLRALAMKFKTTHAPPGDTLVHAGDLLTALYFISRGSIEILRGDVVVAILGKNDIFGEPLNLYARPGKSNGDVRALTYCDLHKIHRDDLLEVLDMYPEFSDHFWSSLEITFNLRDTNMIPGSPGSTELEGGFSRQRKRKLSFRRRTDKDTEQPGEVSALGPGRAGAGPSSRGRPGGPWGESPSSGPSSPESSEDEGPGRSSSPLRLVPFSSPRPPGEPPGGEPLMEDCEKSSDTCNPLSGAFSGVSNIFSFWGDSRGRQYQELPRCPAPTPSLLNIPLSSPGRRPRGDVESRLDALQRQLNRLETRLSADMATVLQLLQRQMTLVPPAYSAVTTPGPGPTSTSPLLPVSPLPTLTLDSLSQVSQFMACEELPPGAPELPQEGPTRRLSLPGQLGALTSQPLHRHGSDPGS

Structure (SMILES)	IC50 [5]	MIC [6]	MIC [7]	MIC [8]	MIC [9]	MIC [10]	IC50 [11]	IC50 [12]	MIC [18]	MIC [19]	MIC [20]	IC50 [21]	IC50 [22]	IC50 [23]	further results
COc1ccc2nccc(CC[C@@H]3CC[C@@H](NCc4ccc5c(n4)NC(=O)CS5)CO3)c2n1	30 nM	1 µg/mL	1 µg/mL	> 8 µg/mL	0.06 µg/mL	0.03 µg/mL	120 nM	500 nM	–	–	–	–	–	–	clearance [1]: 36 mL/min/kg; microsomal CLint at 1 µM [2]: 347 µL/min/mg; microsomal CLint at 1 µM [3]: > 1250 µL/min/mg; microsomal CLint at 1 µM [4]: 954 µL/min/mg; AUC [13]: 463 ng·h/mL; bioavailability [14]: 29%; AUC [15]: 1320 ng·h/mL; half-life [16]: 1.2 h; Vd [17]: 3.2 L/kg
COc1ccc2nccc(NC(=O)[C@H]3CC[C@H](NCc4ccc5c(n4)NC(=O)CS5)CC3)c2n1	30 nM	–	0.25 µg/mL	8 µg/mL	0.063 µg/mL	0.015 µg/mL	–	125 nM	0.063 µg/mL	0.25 µg/mL	0.015 µg/mL	8000 nM	8 nM	8 nM	–
O=c1ccc2ccc(F)c3c2n1CC3CN1CCC(NCc2cc3c(cn2)OCCO3)CC1 (centres undefined)	125 nM	–	1 µg/mL	> 8 µg/mL	0.015 µg/mL	0.015 µg/mL	–	2000 nM	0.06 µg/mL	1 µg/mL	0.015 µg/mL	2000 nM	30 nM	500 nM	–
COc1ccc2nccc(C(O)C[C@@H]3CC[C@@H](NCc4ccc5c(n4)NC(=O)CS5)CO3)c2n1 (mixture of isomers)	< 30 nM	0.5 µg/mL	1 µg/mL	> 8 µg/mL	0.03 µg/mL	0.03 µg/mL	500 nM	> 8000 nM	–	–	–	–	–	< 30 nM	inhibition at 0.05 h, 10 µM [24]: 99%
O=C(O)c1cn(C2CC2)c2cc(N3CCNCC3)c(F)cc2c1=O [CIPROFLOXACIN]	–	–	0.016 µg/mL	0.25 µg/mL	1 µg/mL	0.25 µg/mL	500 nM	–	> 8 µg/mL	0.25 µg/mL	> 8 µg/mL	–	–	–	–
